In series [1] the test system is Pseudomonas aeruginosa. The experiment in a line: Antimicrobial activity against Pseudomonas aeruginosa by CLSI method. The class given is functional.
Series [2] has as its system Pseudomonas aeruginosa. The experiment in a line: Antimicrobial activity against Pseudomonas aeruginosa by EUCAST method. The class given is functional.
For series [3], the system named is Acinetobacter baumannii. In words: Antimicrobial activity against Acinetobacter baumannii by CLSI method. The format is functional.
Series [4] has as its system Acinetobacter baumannii. In words: Antimicrobial activity against Acinetobacter baumannii by EUCAST method. The format is functional.
Series [5] in a line: Clearance in patient with gram-negative bacterial infection at […], iv. The class given is ADME, organism-based. Also noted: route intravenous. As to conditions: human, in vivo. The method in brief: (§1)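 Critically ill ICU patients (n=18) received CMS 3 MU (240 mg) in 100 ml saline as a 15-min IV infusion every 8 h, reduced to 160 mg q8h if creatinine clearance was <50 ml/min. Venous plasma was taken predose and 15–465 min after the first and fourth infusions, then chilled and stored at −70°C. Colistin was measured by LC-MS/MS, and CMS after acid hydrolysis. Parameters came from NONMEM population modelling.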

Series [6] is described as follows: Volume of distribution of central compartment in patient with gram-negative bacterial infection at […], iv. Conditions: human, in vivo. The class given is ADME, organism-based. Also noted: route intravenous. The method in brief: as §1
For series [7], the system named is Homo sapiens. In words: Intercompartmental clearance in patient with gram-negative bacterial infection at […], iv. The format is ADME, organism-based. Also on record: route intravenous. As to conditions: in vivo. The method in brief: as §1
The nature of series [8]: (§2) Half life in central compartment of patient with gram-negative bacterial infection at […], iv. The format is ADME, organism-based. Also noted: route intravenous. Conditions: human, in vivo. The method in brief: as §1
The nature of series [9]: (§3) Half life in peripheral compartment of patient with gram-negative bacterial infection at […], iv. Also on record: route intravenous. Conditions: human, in vivo. The class given is ADME, organism-based. The method in brief:
as §1

A short description of series [10]: Cmax in patient with gram-negative bacterial infection at […], iv after 15 mins. The class given is ADME, organism-based. Also on record: route intravenous. Conditions: human, in vivo. In short, it runs like this: as §1
The nature of series [11]: Drug concentration at steady state in patient with gram-negative bacterial infection at […], iv after 7 hrs. The class given is ADME, organism-based. Also on record: route intravenous. As to conditions: human, in vivo, read-out: Css. In short, it runs like this: as §1
Series [12] relates to Homo sapiens. In words: Clearance of formed compound in patient with gram-negative bacterial infection at […], iv. The class given is ADME, organism-based. Also noted: route intravenous. Conditions: in vivo. The method in brief: as §1
The subject of series [13] is Homo sapiens. The experiment in a line: Volume of distribution of formed compound in patient with gram-negative bacterial infection at […], iv. The class given is ADME, organism-based. Also on record: route intravenous. Conditions: in vivo. The method in brief:
as §1

Series [14] relates to Homo sapiens. Described as §2. As to conditions: in vivo. The class given is ADME, organism-based. Also on record: route intravenous. The method in brief:
as §1

Series [15] relates to Homo sapiens. Described as §3. Also noted: route intravenous. Conditions: in vivo. The class given is ADME, organism-based. In short, it runs like this: as §1
Series [16] concerns Homo sapiens. The experiment in a line: Half life in patient with gram-negative bacterial infection at […], iv. Also on record: route intravenous. The format is ADME, organism-based. Conditions: in vivo. The method in brief:
as §1

Bounds are passed on as bounds.

Regarding `CCC(C)CCCCC(=O)N[C@@H](CCNCS(=O)(=O)O)C(=O)N[C@H](C(=O)N[C@@H](CCNCS(=O)(=O)O)C(=O)N[C@H]1CCNC(=O)[C@H]([C@@H](C)O)NC(=O)[C@H](CCNCS(=O)(=O)O)NC(=O)[C@H](CCNCS(=O)(=O)O)NC(=O)[C@H](CC(C)C)NC(=O)[C@@H](CC(C)C)NC(=O)[C@H](CCNCS(=O)(=O)O)NC1=O)[C@@H](C)O.CS(=O)(=O)O` (stereo partly specified) [COLISTIN METHYLSULPHATE], the MIC against Pseudomonas aeruginosa [1], against Pseudomonas aeruginosa [2], in the series on Acinetobacter baumannii [3] and against Acinetobacter baumannii [4] was at most 2 mg/L throughout. Besides, the clearance – broadly, the rate of elimination divided by the concentration – in [5] was 228 mL/min. Besides, in series [6], the Vd (in general, the apparent volume that relates the amount in the body to the concentration in plasma or blood) is 13.5 L. Moreover, in the series with Homo sapiens [7], the CL is 133 L/h. In addition, the results for the half-life in series [8] and in series [9] were 2.76 min and 2.3 h, respectively. Moreover, the Cmax (as a rule, the peak of the concentration-time curve) in [10] was determined as 2.93 µg/mL. In series [11], the concentration at 7 h is 2.3 µg/mL.

With COLISTIN, the CL with Homo sapiens [12] stood at 9.09 L/h. In addition, the Vd in the series with Homo sapiens [13] was determined as 189 L. In addition, the t1/2 in the series with Homo sapiens [14] is 14.4 h; with Homo sapiens [15] it was 14.4 h; in the series on Homo sapiens [16], 7.1 h.

For the origin of these results see ChEMBL document CHEMBL1649525, “Population pharmacokinetic analysis of colistin methanesulfonate and colistin after intravenous administration in critically ill patients with infections caused by gram-negative bacteria” (Antimicrob Agents Chemother, 2009).
